Results gathered from unrelated publications.
Lines come from different studies, so protocols differ.
Organism: Trypanosoma brucei
Observed: parasite growth

CC(=O)O[C@H]1C(=O)[C@@]2(C)[C@H]([C@H](OC(=O)c3ccccc3)[C@]3(O)C[C@H](OC(=O)[C@H](O)[C@@H](NC(=O)c4ccccc4)c4ccccc4)C(C)=C1C3(C)C)[C@]1(OC(C)=O)CO[C@@H]1C[C@@H]2O  EC50: 7.6 nM
COc1cc(C)c(C#N)c(SCC(=O)c2ccccc2)n1  EC50 (resazurin; RHODESIENSE): 32800 nM
CCCCCC(=O)NC(Cc1c[nH]c2ccccc12)C(=O)NC(Cc1c[nH]c2ccccc12)C(=O)NC(CC(C)C)C(=O)C1(C)CO1 (stereo not drawn)  EC50 (SYBR Green; 72 h): < 500 nM
Cc1cc(C)c(C#N)c(SCC(=O)c2ccccc2C)n1  EC50 (resazurin): 25800 nM
Cc1ccc(Cn2cc(C(=O)N/N=C/c3ccc([N+](=O)[O-])s3)c(=O)c3cc(Br)ccc32)cc1  EC50 (resazurin; 72 h): 140 nM
N=C(N)c1ccc(OCCCCCOc2ccc(C(=N)N)cc2)cc1  EC50 (SYBR Green; RHODESIENSE): 27 nM
C[C@@H]1C/C=C/C=C/C=C/C=C/[C@H](O[C@@H]2O[C@H](C)[C@@H](O)[C@H](N)[C@@H]2O)C[C@@H]2O[C@](O)(C[C@@H](O)C[C@H]3O[C@@H]3/C=C/C(=O)O1)C[C@H](O)[C@H]2C(=O)O  EC50 (resazurin; 48 h): 12000 nM
O=C(N/N=C/c1ccc([N+](=O)[O-])o1)c1cn(Cc2ccccc2)c2ccccc2c1=O  EC50 (resazurin; 72 h): 570 nM
Cc1cc(C)c(C#N)c(SCC(=O)c2cccc(N)c2)n1  EC50 (resazurin; RHODESIENSE): 41400 nM
CCCCCC(=O)NC(Cc1ccc(N)cc1)C(=O)NC(Cc1ccc(N)cc1)C(=O)NC(CC(C)C)C(=O)C1(C)CO1 (stereo not drawn)  EC50 (SYBR Green; 72 h): < 500 nM
O=C(N/N=C/c1ccc([N+](=O)[O-])o1)c1cn(Cc2ccccc2)c2ccc(Oc3ccccc3)cc2c1=O  EC50 (resazurin; 72 h): 320 nM
O=c1c(O[C@@H]2O[C@H](CO)[C@H](O)[C@H](O)[C@H]2O)c(-c2ccc(O)c(O)c2)oc2cc(O)cc(O)c12  EC50 (resazurin; 48 h): 50000 nM
